What was measured:
[1] = biological target: T1, UGT 1A3 (Homo sapiens, UniProt P35503); assay: Glucuronidation of opicapone by recombinant UGT1A3; type: in vitro ADME; details: 20 μM opicapone
T1 sequence (P35503 29-534): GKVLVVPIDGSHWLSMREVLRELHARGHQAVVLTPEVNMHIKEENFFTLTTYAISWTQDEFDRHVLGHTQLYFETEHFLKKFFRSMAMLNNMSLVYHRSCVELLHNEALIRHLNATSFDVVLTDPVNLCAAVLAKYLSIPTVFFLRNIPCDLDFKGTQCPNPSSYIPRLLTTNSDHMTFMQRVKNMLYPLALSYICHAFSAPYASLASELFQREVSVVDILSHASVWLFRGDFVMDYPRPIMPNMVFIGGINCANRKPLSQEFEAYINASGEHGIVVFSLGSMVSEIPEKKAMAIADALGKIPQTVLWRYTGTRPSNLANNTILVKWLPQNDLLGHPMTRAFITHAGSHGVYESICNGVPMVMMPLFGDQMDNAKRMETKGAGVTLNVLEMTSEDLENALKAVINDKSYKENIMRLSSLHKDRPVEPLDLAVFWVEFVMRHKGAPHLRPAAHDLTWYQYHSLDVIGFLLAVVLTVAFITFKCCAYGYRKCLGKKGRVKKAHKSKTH

[2] = type: in vivo, rat; details: oral 100 mg/kg
Outline: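 In Sprague Dawley rats given 100 mg/kg [14C]-labelled compound (100 μCi/kg) orally in 0.2% HPMC, heparinized blood was taken by cardiac puncture at 2–168 h. Plasma was precipitated with MeOH/ACN (50:50), dried under N2 and reconstituted. Urine (0–6, 6–24 h) and feces (0–12, 12–24, 24–48 h) were pooled and stored at −80°C. Analysis used accurate-mass LC-MS with offline radiodetection.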

[3] = biological target: T2, UGT 2B7 (Homo sapiens, UniProt P16662); assay: Glucuronidation of opicapone by recombinant UGT2B7; type: in vitro ADME; details: 20 μM opicapone
T2 sequence (P16662 24-529): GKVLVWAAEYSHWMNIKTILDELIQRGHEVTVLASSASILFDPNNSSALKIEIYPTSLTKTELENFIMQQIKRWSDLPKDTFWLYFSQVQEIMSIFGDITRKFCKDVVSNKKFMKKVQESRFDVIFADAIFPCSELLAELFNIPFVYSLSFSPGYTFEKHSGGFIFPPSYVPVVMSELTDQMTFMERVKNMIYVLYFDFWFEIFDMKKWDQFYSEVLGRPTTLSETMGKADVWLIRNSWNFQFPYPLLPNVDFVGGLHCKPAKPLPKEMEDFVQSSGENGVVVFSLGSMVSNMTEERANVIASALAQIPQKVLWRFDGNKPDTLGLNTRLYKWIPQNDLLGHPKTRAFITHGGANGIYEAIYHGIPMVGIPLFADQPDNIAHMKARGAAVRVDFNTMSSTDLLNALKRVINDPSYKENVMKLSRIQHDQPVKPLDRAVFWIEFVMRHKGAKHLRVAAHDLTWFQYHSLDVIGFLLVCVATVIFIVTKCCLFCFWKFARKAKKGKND

[4] = biological target: T3, UGT 2B15 (Homo sapiens, UniProt P54855); assay: Glucuronidation of opicapone by recombinant UGT2B15; type: in vitro ADME; details: 20 μM opicapone
T3 sequence (P54855 24-530): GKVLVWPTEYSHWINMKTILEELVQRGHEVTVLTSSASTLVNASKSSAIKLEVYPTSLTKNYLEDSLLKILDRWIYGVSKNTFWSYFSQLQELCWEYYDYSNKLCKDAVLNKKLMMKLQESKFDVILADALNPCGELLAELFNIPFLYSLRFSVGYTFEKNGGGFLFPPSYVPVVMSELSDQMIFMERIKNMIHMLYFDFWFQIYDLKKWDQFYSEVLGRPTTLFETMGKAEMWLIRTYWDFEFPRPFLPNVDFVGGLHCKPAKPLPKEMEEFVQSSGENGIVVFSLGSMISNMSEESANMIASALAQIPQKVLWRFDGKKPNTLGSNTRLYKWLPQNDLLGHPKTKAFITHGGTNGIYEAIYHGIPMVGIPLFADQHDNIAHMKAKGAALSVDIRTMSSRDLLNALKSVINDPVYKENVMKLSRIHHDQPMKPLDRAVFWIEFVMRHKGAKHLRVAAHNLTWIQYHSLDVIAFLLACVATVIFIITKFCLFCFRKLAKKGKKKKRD

[5] = biological target: T4, UGT 2B4 (Homo sapiens, UniProt P06133); assay: Glucuronidation of opicapone by recombinant UGT2B4; type: in vitro ADME; details: 20 μM opicapone; incubation period of 60 min
T4 sequence (P06133 24-528): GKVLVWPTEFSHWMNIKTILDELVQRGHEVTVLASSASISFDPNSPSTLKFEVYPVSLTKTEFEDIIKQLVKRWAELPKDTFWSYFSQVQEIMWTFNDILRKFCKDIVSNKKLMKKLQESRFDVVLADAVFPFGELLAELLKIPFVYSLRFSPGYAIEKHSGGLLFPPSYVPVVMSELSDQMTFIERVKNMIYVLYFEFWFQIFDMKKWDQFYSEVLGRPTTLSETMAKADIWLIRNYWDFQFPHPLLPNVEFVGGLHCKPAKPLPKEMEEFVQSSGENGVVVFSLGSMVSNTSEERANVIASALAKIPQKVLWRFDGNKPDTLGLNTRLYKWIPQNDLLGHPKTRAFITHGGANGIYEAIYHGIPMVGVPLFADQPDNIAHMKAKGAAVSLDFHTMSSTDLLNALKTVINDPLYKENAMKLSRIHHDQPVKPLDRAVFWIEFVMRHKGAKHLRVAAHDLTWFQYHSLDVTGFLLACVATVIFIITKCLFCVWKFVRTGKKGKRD

[6] = biological target: T5, UGT1A6 (Homo sapiens, UniProt P19224); assay: Glucuronidation of opicapone by recombinant UGT1A6; type: in vitro ADME
T5 sequence (P19224 27-532): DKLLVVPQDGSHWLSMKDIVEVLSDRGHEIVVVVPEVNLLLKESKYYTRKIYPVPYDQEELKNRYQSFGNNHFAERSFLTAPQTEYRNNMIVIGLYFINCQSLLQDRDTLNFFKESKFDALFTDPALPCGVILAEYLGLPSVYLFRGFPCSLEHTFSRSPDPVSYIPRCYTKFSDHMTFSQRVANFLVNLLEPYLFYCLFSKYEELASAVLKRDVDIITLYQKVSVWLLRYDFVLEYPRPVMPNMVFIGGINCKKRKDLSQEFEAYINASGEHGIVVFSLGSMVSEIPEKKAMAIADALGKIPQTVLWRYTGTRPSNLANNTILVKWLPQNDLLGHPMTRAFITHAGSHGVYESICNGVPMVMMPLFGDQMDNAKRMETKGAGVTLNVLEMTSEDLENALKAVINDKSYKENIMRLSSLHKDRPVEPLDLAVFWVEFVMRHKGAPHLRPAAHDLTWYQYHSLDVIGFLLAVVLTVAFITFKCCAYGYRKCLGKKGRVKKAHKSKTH

Cc1c(Cl)c(C)[n+]([O-])c(Cl)c1-c1noc(-c2cc(O)c(O)c([N+](=O)[O-])c2)n1 [opicapone, 2,5‐dichloro‐3‐(5‐(3,4‐dihydroxy‐5‐nitrophenyl)‐1,2,4‐oxadiazol‐3‐yl)‐4,6‐dimethylpyridine 1‐oxide]
Formation of BIA 9-1106 (screening) [1]: little amounts | Plasma, % of total AUC0–168 h of drug-related radioactivity ([2]; ND = not detected): 15.1% | Time of peak of unchanged opicapone in plasma ([2]; earliest time point analyzed): 2 h | Feces, % of administered dose ([2]; feces pools 0–48 h, ND = not detected): 6.25% | Urine, % of administered dose ([2]; urine pools 0–24 h, ND = not detected, 100 mg/kg): 0.1% | Formation of BIA 9-1106 (screening) [3]: little amounts | Formation of BIA 9-1106 (screening) [4]: little amounts | Metabolite formation (screening) [5]: No metabolite formation was detected | Formation of BIA 9-1106 (screening) ([6]; 20 μM opicapone): little amounts | Glucuronidation kinetics (form of the rate curve) ([6]; opicapone 1 to 250 μM): linear

From paper PMC8929358 (Pharmacology Research & Perspectives, 2021)
